Published values pooled from the literature.
Lines come from different studies, so protocols differ. ≈ marks a conversion by molar mass, not a printed value.

Structure (SMILES)	tested on	test	system	conditions	endpoint	value
CCC1(c2ccc(N)cc2)CCC(=O)NC1=O (centres unmarked)	OVCAR-3	cell growth or viability, CCK-8		48 h	IC50	> 50000 nM
CC1=CC(=O)[C@H]2O[C@]1(C)O[C@H]([C@H](C)/C=C(C)/C=C/C(O)=C1/C(=O)CNC1=O)[C@H]2C	Bacillus cereus	microbial growth			MIC	25 µM
NC[C@H]1O[C@H](O[C@H]2[C@H](O)[C@@H](O[C@H]3O[C@H](CO)[C@@H](O)[C@H](N)[C@H]3O)[C@H](N)C[C@@H]2N)[C@H](N)C[C@@H]1O	Bacillus cereus	microbial growth	ATCC11778		MIC	18.8 µg/mL
C=C(C)[C@H]1Cc2c(ccc3c2O[C@@H]2COc4cc(OC)c(OC)cc4[C@@H]2C3=O)O1	ReNcell VM	cell growth or viability, imaging		24 h	IC50	~280 nM
CO/N=C(\C(=O)N[C@@H]1C(=O)N2C(C(=O)O)=C(CSc3nc(=O)c(=O)[nH]n3C)CS[C@H]12)c1csc(N)n1	Salmonella enterica	microbial growth	CHOLERAESUIS	20 h, pH 7	MIC	0.0625 µg/mL
Cc1cc(C2CCCCC2)n(O)c(=O)c1	Cryptococcus gattii	microbial growth			MIC80	2.3 µM (≈ 0.477 µg/mL)
CCN1CCN(c2cc3c(cc2F)c(=O)c(C(=O)O)cn3C2CC2)CC1	Salmonella enterica	microbial growth	CHOLERAESUIS	20 h, pH 7	MIC	0.0625 µg/mL
O=c1[nH]cc(F)c(=O)[nH]1	Shigella dysenteriae	microbial killing, broth dilution		48 h	MBC	8 µg/mL (≈ 61.5 µM)
O=C1NN=C(N=Cc2ccc(O)c(O)c2)C1=NNn1c(-c2ccccc2)nc2ccccc2c1=O	Salmonella enterica	microbial growth, broth dilution	PARATYPHI	24 h	MIC	53.5 µM
CS(=O)(=O)c1ccc([C@@H](O)[C@@H](CF)NC(=O)C(Cl)Cl)cc1	Salmonella enterica	microbial growth	CHOLERAESUIS	20 h, pH 5.5	MIC	4 µg/mL
COC[C@H](NC(=O)OCc1ccccc1)C(=O)N[C@@H](Cc1ccccc1)C(=O)N[C@@H](CC(C)C)C(=O)C(=O)Nc1ccccc1	RPMI-8226	cell growth or viability, MTS		72 h	IC50	437 nM
CC1=NN(CNc2ccc(O)cc2)C(=O)C1=NNn1c(-c2ccccc2)nc2ccccc2c1=O	Salmonella enterica	microbial growth, broth dilution	PARATYPHI	24 h	MIC	107 µM
Cc1cc(Cc2ccc(Cl)cc2)n(O)c(=O)c1	Cryptococcus gattii	microbial growth			MIC80	3 µM (≈ 0.749 µg/mL)
CC1=NN(CNC(=O)c2ccccc2)C(=O)C1=NNn1c(-c2ccccc2)nc2ccccc2c1=O	Salmonella enterica	microbial growth, broth dilution	PARATYPHI	24 h	MIC	51.9 µM
CC(C)C[C@H](NC(=O)[C@H](Cc1c[nH]c2ccccc12)NC(=O)[C@H](C)NC(=O)OCc1ccccc1)C(=O)C(=O)Nc1ccccc1	RPMI-8226	cell growth or viability, MTS		72 h	IC50	760 nM
CCCCCCCCCCCC(=O)OC[C@H]1O[C@@H](n2cc(C)c(=O)[nH]c2=O)C[C@@H]1OC(=O)c1ccc(C(C)(C)C)cc1	Bacillus cereus	microbial killing, broth dilution			MBC	8 µg/mL (≈ 13.7 µM)
COc1cc(Cc2cnc(N)nc2N)cc(OC)c1OC	Shigella dysenteriae	microbial killing, broth dilution		48 h	MBC	32 µg/mL (≈ 110 µM)
COc1ccc(Cc2cc(C)cc(=O)n2O)cc1	Cryptococcus gattii	microbial growth			MIC80	2.3 µM (≈ 0.564 µg/mL)
CC(C=CC(O)=C1C(=O)CNC1=O)=CC(C)C1OC2(C)OC(C(O)C=C2C)C1C (centres unmarked)	Bacillus cereus	microbial growth			MIC	> 100 µM
CCCCCCCCCCCC(=O)OC[C@H]1O[C@@H](n2cc(C)c(=O)[nH]c2=O)C[C@@H]1O	Bacillus cereus	microbial growth, broth dilution			MIC	4 µg/mL
O=C(N[C@H](CO)[C@H](O)c1ccc([N+](=O)[O-])cc1)C(Cl)Cl	Salmonella enterica	microbial growth	CHOLERAESUIS	20 h, pH 7.2	MIC	4 µg/mL
CC(C)C[C@H](NC(=O)OCc1ccccc1)C(=O)N[C@@H](CC(C)C)C(=O)N[C@@H](CC(C)C)C(=O)C(=O)Nc1cccc2c1CCC2	RPMI-8226	cell growth or viability, MTS		72 h	IC50	65.9 nM
Cc1cc(CC2CCCCC2)n(O)c(=O)c1	Cryptococcus gattii	microbial growth			MIC80	1.7 µM (≈ 0.376 µg/mL)
